Compound activity: PubChem, several laboratories
Only some compounds are listed: those with a hit (about 3.5% of all), similar ones and a draw of the others.
STAT3 act: increases IL-6 driven STAT3 reporter signal. U3A cells, IL-6 STAT3-luciferase reporter, luminescence; 100% = signal with IL-6 EC80 alone. activation (% of control), % at 5.6 µM. hit rate 0.91% among 190,000;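 active = activation above the screen-wide mean of compound activation plus 3 SD, cut at about 130% in these data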;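 note: 0% = background luminescence of wells with medium and substrate only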
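system = STAT3-luciferase reporter U3A cells | reagent = IL-6 stimulus at 33 ng/mL final | timing = 1 h compound pre-exposure, 6 h IL-6 stimulation, 37 °C | measured by = luminescence | evaluation = % activation versus median of IL-6-stimulated wells | control set = IL-6-only wells as 100% reference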
hK5 inh: inhibitors of human kallikrein 5; recombinant hK5, fluorogenic AMC substrate cleavage; inhibition, % at 5 µM; hit rate 0.59% among 210,000; AID 873;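 active = inhibition of 40% or more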;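 note: 0% = enzyme controls without compound and 100% = no-enzyme blanks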
Target sequence (Q9Y337 67-293 limits assumed): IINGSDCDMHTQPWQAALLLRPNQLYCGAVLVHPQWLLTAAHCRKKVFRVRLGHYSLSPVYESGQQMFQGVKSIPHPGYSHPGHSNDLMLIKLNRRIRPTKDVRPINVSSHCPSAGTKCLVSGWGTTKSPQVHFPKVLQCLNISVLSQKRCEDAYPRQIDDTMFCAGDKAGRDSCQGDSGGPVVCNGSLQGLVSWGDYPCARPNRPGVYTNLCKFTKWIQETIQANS
FXIa inh 1536: factor XIa (human) inhibition | hit rate 0.14% among 220,000 | purified FXIa, Boc-Glu-Ala-Arg-AMC fluorogenic substrate | inhibition, % at 5 µM | AID 798;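 active = inhibition of at least 40%; inactive = inhibition below 40%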;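 note: fluorescence of freed AMC excited at 355 nm; 0% = enzyme without compound and 100% = no enzyme blank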
FXIIa inh: blocks human coagulation factor XIIa protease activity; hit rate 0.3% among 220,000; P00748; AID 800; inhibition, % at 5 µM; purified FXIIa, Boc-QGR-AMC fluorogenic substrate, 2 h; in the data active = inhibition above about 40%;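 note: 0% = enzyme with no compound and 100% = blank without enzyme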
AHR act: human AHR activation | P35869 | hit rate 2.5% among 320,000 | AHR-responsive luciferase reporter cells, luminescence | AID 2796 | activation, % at 5 µM; in the data active = activation above about 47%;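 note: 0% = vehicle wells and 100% = reference agonist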
Thrombin inh: inhibitors of human thrombin; P00734; alpha-thrombin, Boc-VPR-AMC fluorogenic substrate cleavage; inhibition, % at 5 µM; hit rate 0.26% among 220,000;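 active = inhibition at or above 40%; inactive = inhibition below 40%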;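 note: 0% = enzyme with no compound and 100% = wells without enzyme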
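Material: human alpha-thrombin enzyme / Medium: pH 7.5 Tris (50 mM) with NaCl 150 mM, Tween 20 0.05% / Compound: single-point dosing at 5 µM, 0.2% DMSO / Incubation: enzyme reaction carried out at room temperature / Detection: AMC fluorescence, 355/460 nm / Read-out basis: percent inhibition scaled between no-compound controls and no-enzyme blanks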
AHR act confirm: confirmation of human aryl hydrocarbon receptor activators; shares compounds with AHR act; human cells, AHR-responsive luciferase reporter, luminescence; activation, % at 9 µM; hit rate 87% among 2,300; AID 2845; in the data active = activation above about 49%;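 note: HepG2 hepatoma cells carrying a DRE-driven firefly luciferase reporter; 0% = vehicle wells and 100% = reference agonist wells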
PXR counter: PXR activation, counter-screen for AHR activators | shares compounds with AHR act | cell-based PXR reporter, luciferase luminescence | activation, % at 11.6 µM | hit rate 88% among 2,300 | AID 434939; in the data active = activation above about 11%;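 note: human hepatoma DPX-2 cells expressing full-length human PXR; 0% = DMSO and 100% = reference agonist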
Target sequence (O75469 whole entry, looked up): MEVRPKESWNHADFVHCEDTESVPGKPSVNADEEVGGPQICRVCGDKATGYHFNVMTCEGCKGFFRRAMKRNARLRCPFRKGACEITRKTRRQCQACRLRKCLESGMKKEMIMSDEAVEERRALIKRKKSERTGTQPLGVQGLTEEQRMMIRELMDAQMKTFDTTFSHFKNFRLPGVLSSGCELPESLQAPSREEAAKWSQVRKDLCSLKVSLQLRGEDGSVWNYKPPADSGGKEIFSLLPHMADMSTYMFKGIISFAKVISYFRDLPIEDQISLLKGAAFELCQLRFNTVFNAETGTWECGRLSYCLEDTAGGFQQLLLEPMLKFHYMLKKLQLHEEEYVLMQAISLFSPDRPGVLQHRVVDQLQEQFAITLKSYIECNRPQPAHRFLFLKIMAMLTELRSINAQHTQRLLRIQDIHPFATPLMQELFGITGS
Active calls of the source: *; x = not tested or not shown.

SMILES | STAT3 act | hK5 inh | FXIa inh 1536 | FXIIa inh | AHR act | Thrombin inh | AHR act confirm | PXR counter
O=C(c1ccc(-c2nc3ccccc3s2)o1)N1CCN(c2ccccc2O)CC1 | x | x | x | x | 89* | x | 85* | 37*
CC1=C[C@H](C)[C@H](c2c(F)cccc2Cl)CC1=O | x | x | x | x | 4 | x | x | x
CCOc1ccc(C(=O)Nc2ccc(NC(=O)c3ccccc3)cc2)cc1Br | x | x | x | x | -2 | x | x | x
Nc1ccccc1C(=O)NNc1c2ccccc2nc2ccccc12 | x | 6 | 5 | 13 | 96* | -4 | 105* | 64*
CCCC(=O)Nc1nc(C)c(-c2csc(Nc3cc(OC)ccc3OC)n2)s1 | 92 | x | 2 | 3 | 85* | -4 | 76* | 45*
CCCOc1ccc(NC(=O)CC2Nc3ccccc3NC2=O)cc1 (stereo unspecified) | 97 | 2 | -1 | 12 | 13 | 4 | x | x
S=C1NC2CCCCC2N1 (stereo unspecified) | 100 | 5 | 1 | 11 | 0 | -1 | x | x
N#CC1=C(N)Nc2nc3ccccc3n2C1c1ccc(Cl)cc1 (stereo unspecified) | 90 | -18 | 0 | 9 | 99* | -1 | 69* | 49*
O=C(Nc1cc(-c2nc3ncccc3o2)ccc1Cl)c1ccc([N+](=O)[O-])o1 | x | x | x | x | 8 | x | x | x
O=C(Nc1cccc(S(=O)(=O)N2CCCCCC2)c1)c1ccc2c(c1)OCO2 | 79 | -23 | -2 | 7 | 82* | -5 | 62* | 164*
Cc1ccc(NCC(=O)N/N=C/c2c[nH]c3ccccc23)cc1 | 95 | -7 | -3 | 2 | 158* | -8 | 111* | 19*
CCOc1ccc(-c2cc(C)n3nc(C(N)=O)cc3n2)cc1 | 94 | -66 | -8 | -11 | 79* | 1 | 68* | x
O=C(COc1ccccc1)Nc1ccccc1Cl | 96 | -13 | -5 | 3 | 0 | 1 | x | x
Clc1nc(-c2ccccn2)nc2scc(-c3ccccc3)c12 | 78 | -18 | 1 | 15 | 80* | -4 | 59* | 25*
CCC(CC)c1nnc(NC(=O)c2cc(-c3ccccc3)nc3ccccc23)s1 | 99 | 3 | 5 | 9 | 2 | -4 | x | x
CCCC(C(=O)Nc1ccc2c(C)cc(=O)oc2c1)c1ccccc1 (stereo unspecified) | x | x | x | x | -8 | x | x | x
CC(C(=O)Nc1cccnc1)N1C(=O)C2C3C=CC(C3)C2C1=O (stereo unspecified) | 96 | 4 | 3 | 13 | 8 | -3 | x | x
C(=N\c1nc2ccccc2n1CCN1CCCCC1)/c1cccs1 | 124 | -1 | -20 | -4 | 10 | -6 | x | x
O=C(Nc1nnc(-c2ccc(Br)cc2)o1)C1=COCCO1 | x | x | x | x | 4 | x | x | x
CCCCOc1ccc(-c2nnn(C(C)C(=O)OCC)n2)cc1 (stereo unspecified) | 97 | 5 | 4 | 11 | -1 | -1 | x | x
Cc1cc([N+](=O)[O-])ccc1NC(=O)c1cncc(Br)c1 | 89 | -1 | -2 | 7 | 1 | -2 | x | x
Cc1ccc(C2=NCCn3nc4cc([N+](=O)[O-])ccc4c32)cc1 | x | x | x | x | 14 | x | x | x
Cc1nc(-c2cccnc2)sc1C(N)=O | 99 | 7 | 2 | 12 | 0 | -1 | x | x
COc1ccc(NC(=O)Nc2cnccn2)c(OC)c1 | x | x | x | x | 2 | x | x | x
Cc1cccc(N2C(=O)CS/C2=N\NC(=O)c2cccnc2)c1C | 103 | 0 | -2 | 8 | 1 | -4 | x | x
SMILES | STAT3 act | hK5 inh | FXIa inh 1536 | FXIIa inh | AHR act | Thrombin inh | AHR act confirm | PXR counter
O=C1CN2CCC1C/C2=C\c1ccnc2c(Cl)cccc12 (stereo unspecified) | x | -2 | -6 | 6 | 0 | -3 | x | x
Cc1ccc(NC(=S)c2nc3ccccc3s2)cc1 | 95 | -20 | 4 | 18 | 82* | 4 | 58* | 18*
COc1ccccc1C(=O)NCC(=O)N/N=C/c1cn[nH]c1-c1ccccc1 | 95 | -1 | -3 | 4 | 156* | -3 | 111* | 12*
COc1ccc(C(C)(C)C)cc1NC(=O)c1ccoc1C | 92 | -1 | 3 | 6 | 42 | -7 | x | x
CCCCNC(=S)Nc1cccc2cnccc12 | 103 | -8 | 5 | 6 | 89* | -8 | 61* | 13*
CC(C)(C)c1ccc(C(=O)Nc2nnc(Cc3c[nH]c4ccccc34)s2)cc1 | 123 | -13 | 5 | 9 | 90* | -8 | 88* | 14*
CCOC(=O)c1ccc2c(c1)nc(-c1ccc(F)cc1)c1nccn12 | 101 | -8 | 2 | 1 | 85* | -1 | 99* | 24*
O=C(NNC(=S)Nc1cccc(Cl)c1)c1ccccc1OC(F)F | 94 | -99 | 5 | 5 | 85* | -9 | 126* | 27*
N=c1n(CC(=O)c2ccc(Br)cc2)c2ccccc2n1Cc1ccccc1 | x | x | x | x | 124* | x | 81* | 46*
Nc1nonc1-n1nnc(C(=O)N/N=C/c2ccc(F)cc2)c1-c1ccc2c(c1)OCO2 | x | x | x | x | 1 | x | x | x
COc1ccc(N=Nc2nc3cc(Br)c(Br)cc3n2C)c(OC)c1 | 96 | -5 | 4 | 6 | 83* | -1 | 57* | 18*
COc1ccc2c(c1)c1ncn(CCN3CCCC3)c(=O)c1n2C | 106 | -7 | -6 | 4 | 3 | -6 | x | x
Cc1nnc(N2CCN(C)CC2)c2nn(-c3ccc(Cl)cc3)c(C)c12 | 98 | x | x | x | x | x | x | x
COc1ccc(/C=N/NC(=O)c2cccc3ccccc23)c(OC)c1OC | x | x | x | x | 3 | x | x | x
Cc1cc(OCCn2ccnc2)cc(C)c1Cl | x | x | x | x | 80* | x | 55* | 16*
CCCCNC(=O)Oc1c(Br)cc2sc(=O)oc2c1Br | x | 5 | 3 | 11 | 0 | 2 | x | x
COc1ccc(-c2sc3cc4c(cc3c2C#Cc2cncn2C)OCO4)cc1 | x | x | x | x | 82* | x | 103* | 15*
COc1cc(/C=C/C(=O)NCc2ccccn2)cc(OC)c1OC | 104 | -13 | 0 | 10 | 12 | -4 | x | x
Cc1ccccc1OCC(=O)NCC(=O)OCc1ccc(Br)cc1 | x | x | x | x | 1 | x | x | x
Cc1nn(C)c(C(=O)Nc2ccc(Br)cc2F)c1Br | 113 | -10 | -5 | 5 | 88* | -2 | 110* | 12*
CC(C)(C)OC(=O)C[C@H]1C/C=C\C[C@H](CC(=O)N[C@H](CO)Cc2ccccc2)C(=O)N[C@@H](Cc2ccccc2)COC1=O | x | x | x | x | 0 | x | x | x
Cc1cc(Nc2ccc(Br)cc2)n2nc(C)nc2n1 | 89 | 8 | 4 | 10 | 107* | 6 | 88* | x
CN(C)S(=O)(=O)N1CCN(c2ccc([N+](=O)[O-])c(NC3CC3)c2)CC1 | 101 | -1 | -4 | 4 | 21 | -8 | x | x
O=C(COc1cccc2cccnc12)NNC(=S)Nc1ccccc1 | 102 | 4 | -1 | 11 | 3 | 6 | x | x
O=S(=O)(c1ccccc1)N1CN(c2ccc(F)cc2F)c2nc3ccccc3nc21 | x | x | x | x | 10 | x | x | x
COC(=O)c1cc(OC(=O)CCc2ccc(OC)c(OC)c2)cc(C(=O)OC)c1 | x | x | x | x | 1 | x | x | x
COc1ccc2[nH]cc(CCNS(=O)(=O)c3ccccc3)c2c1 | 100 | 1 | -3 | 7 | 6 | -5 | x | x
